Results reported in ChEMBL document CHEMBL1148719, “Fine-tuning the amphiphilicity: a crucial parameter in the design of potent alpha-phenyl-N-tert-butylnitrone analogues” (J Med Chem, 2007).

Assays:
[1] = system: Rotifers; test: Cytoprotection against doxorubicin-induced toxicity in rotifer assessed as viability at 10 uM; type: functional, Rotifera
In short: (§1)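 Whole rotifers were exposed for 24 h to oxidotoxin (hydrogen peroxide or doxorubicin, 200 µM), with nitrone antioxidant added at 10 µM. Read-out was the percentage of viable organisms. Data are mean ± SEM (N = 10). Comparison was against vehicle control by ANOVA followed by Bonferroni t-test.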

[2] = Cytoprotection in rat mixed cortical cells cultures assessed as inhibition of doxorubicin-induced cell death at 10 uM after 24 hrs; type: functional
In short: (§2)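 Mixed cortical cultures were treated for 24 h with oxidotoxin (hydrogen peroxide, peroxynitrite or doxorubicin, 200 µM), with antioxidant added at 10 µM. The value is the percentage inhibition of Trypan blue absorbance, read as enhanced cell survival. Data are mean ± SEM (N = 10). Comparison was against vehicle control by ANOVA with Bonferroni t-test.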

[3] = species: Rattus norvegicus; test: Inhibition of peroxynitrite-induced inactivation of mitochondrial NADH:ubiquinone oxidoreductase iron sulfur cluster N2 at 10 uM
In short: (§3)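 Rat brain submitochondrial particles were incubated for 30 min with hydrogen peroxide, peroxynitrite or doxorubicin, with or without nitrone at 10 µM. Complex I iron sulfur cluster N2 activity was measured as ferricyanide reduction. The value is the percentage inhibition of oxidative inactivation. Data are mean ± SEM (N = 10). Controls were vehicle-treated particles exposed to oxidotoxin alone; statistics were ANOVA with Bonferroni t-test.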

[4] = Cytoprotection in rat mixed cortical cells cultures assessed as inhibition of peroxynitrite-induced cell death at 10 uM after 24 hrs; type: functional; in short: as §2
[5] = species: Rattus norvegicus; test: Inhibition of hydrogen peroxide-induced inactivation of mitochondrial NADH:ubiquinone oxidoreductase iron sulfur cluster N2 at 10 uM; in short: as §3
[6] = system: Rotifers; test: Cytoprotection against hydrogen peroxide-induced toxicity in rotifer assessed as viability at 10 uM; type: functional, Rotifera; in short: as §1
[7] = Cytoprotection in rat mixed cortical cells cultures assessed as inhibition of hydrogen peroxide-induced cell death at 10 uM after 24 hrs; type: functional; in short: as §2
[8] = species: Rattus norvegicus; test: Inhibition of doxorubicin-induced inactivation of mitochondrial NADH:ubiquinone oxidoreductase iron sulfur cluster N2 at 10 uM; in short: as §3
[9] = Toxicity against rat mixed cortical cells cultures at 10 uM; type: cell-based

SMILES	inhibition [3]	inhibition [5]	inhibition [8]	Activity [1]	inhibition at 10 µM [2]	inhibition at 10 µM [4]	Activity [6]	inhibition at 10 µM [7]	Activity [9]
CC(C)(C)/[N+]([O-])=C\c1ccc(CNC(=O)[C@@H](O)[C@H](O)[C@H](O[C@@H]2O[C@H](CO)[C@H](O)[C@H](O)[C@H]2O)C(O)CO)cc1 (stereo partly specified)	17.3%	25.1%	13.5%	18.2%	18.5%	17.3%	18.6%	18.3%	
CC(C)(C)/[N+]([O-])=C/c1ccccc1	27.6%	35%	44.3%	18.7%	24.2%	20.6%	25.6%	25%	
CCCCCCCC(=O)NCC(C)(C)/[N+]([O-])=C/c1ccccc1OCC									Toxic

More lines, main results first:

inhibition [3]	inhibition [5]	inhibition [8]	SMILES	Activity [1]	inhibition at 10 µM [2]	inhibition at 10 µM [4]	Activity [6]	inhibition at 10 µM [7]	Activity [9]
72.5%	78.3%	90.7%	CCCCCCCC(=O)NCC(C)(C)/[N+]([O-])=C/c1ccc(CNC(=O)[C@H](O)[C@H](O)[C@H](O[C@@H]2O[C@H](CO)[C@H](O)[C@H](O)[C@H]2O)[C@@H](O)CO)cc1	85.8%	82%	61%	83%	81%	
40.5%	59.2%	83.5%	CCCCCCCC(=O)NCC(C)(C)/[N+]([O-])=C/c1ccc(C(=O)NCC(=O)NC(CO)(CO)CO)cc1	54.3%	74.3%	30.5%	24.1%	33.8%	
39.3%	51.9%	57.3%	CC(C)(CNC(=O)CCC(F)(F)C(F)(F)C(F)(F)C(F)(F)C(F)(F)C(F)(F)F)/[N+]([O-])=C/c1ccc(CNC(=O)[C@H](O)[C@H](O)[C@H](O[C@@H]2O[C@H](CO)[C@H](O)[C@H](O)[C@H]2O)[C@@H](O)CO)cc1	30.6%	34.9%	40.1%	40.6%	63.4%	
